Paper PMC7883929 (Molecular Vision, 2021)
Entries after “also recorded” stand apart in the source; their conditions may differ. Like-named read-outs stand apart in the source and are kept apart here.

Legend:
[1] = cited from earlier work
hTM-80 cells = experiment: Superoxide dismutase activity assay; format: cell-based, human; settings: 100 µM, overnight/24 h
[2] = test system: laser-induced glaucoma model in monkeys; settings: at 6 h, cited from earlier work
normotensive rat eyes = experiment: IOP measurement in normotensive Sprague Dawley rats; format: in vivo; settings: Travoprost 0.004% single eye drop, 6 h time point only
In short: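 Adult (10-week) female Sprague Dawley rats, n = 3/group, housed under dim light (90 lux) and dosed under a masked protocol. Each received a single 30 µl topical drop in PBS: saline vehicle, 0.004% travoprost positive control, or test compound. IOP was read by TonoLab rebound tonometry at 0, 3, 6, 24, 48 and 72 h. The contralateral eye served as control. Dosing was repeated three times per rat after 7-day washouts. Rank-sum test, mean ± SEM.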

In the case of `O=C(CCC/C=C\C[C@@H]1[C@@H](CC[C@@H](O)CCc2ccccc2)[C@H](O)C[C@@H]1O)OCCCCO[N+](=O)[O-]` [LBN, Latanoprostene bunod], the IOP-lowering ability [1] is given as −9.0 mm/Hg.
In the case of `CC(C)OC(=O)CCC/C=C\C[C@@H]1[C@@H](CC[C@@H](O)CCc2ccccc2)[C@H](O)C[C@@H]1O` [latanoprost], the IOP-lowering ability [1] is given as −7.7 mm/Hg.
In the case of `CC1(C)CC(N)CC(C)(C)N1[O]` [SA-3, 4-amino TEMPOL], the “SOD enzyme level (in words)” value (hTM-80 cells) was “the effect was comparable to that of a standard SOD mimetic SA-3 compound”.
In the case of `O=[N+]([O-])OCC(CO[N+](=O)[O-])O[N+](=O)[O-]` [GTN, glyceryl trinitrate], the IOP lowering ([2]; dose 500 µg) is given as 13%.
For `CC1(C)CC(O[N+](=O)[O-])CC(C)(C)N1[O]` [4-nitro-TEMPOL], the IOP lowering ([2]; dose 150 µg/eye drop) is given as 20%.
Compound `CC(C)OC(=O)CCC/C=C\C[C@@H]1[C@@H](/C=C/[C@@H](O)COc2cccc(C(F)(F)F)c2)[C@H](O)C[C@@H]1O` [Travoprost] has an IOP lowering (normotensive rat eyes) of 14%.
In the case of `[NH-]c1c[n+](N2CCOCC2)no1` [SIN-1, Linsidomine], the “SOD enzyme level (in words)” value (hTM-80 cells) was “did not increase the SOD enzyme; also recorded: did not increase the SOD level”.
